Data set [1] is described as follows: Cmax in Sprague-Dawley rat at 10 mg/kg, po. Details: dose 10 mg/kg, route oral. To be noted: in vivo. It is filed as ADME, organism-based.
A short description of data set [2]: Metabolic stability in human microsomes assessed as compound remaining at 1 uM measured at 25 mins. The data set is classed as ADME, Microsome. To be noted: read-out: Stability. In a few lines:
(§1)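 Microsomes at 0.25 mg protein with 1 mM NADPH and 1 µM compound, incubated 25 min at 37 °C; % parent remaining at 25 min. Rat: pooled male SD microsomes. Human: pooled male/female microsomes.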

The nature of data set [3]: AUC (0 to infinity) in Sprague-Dawley rat at 10 mg/kg, po. The data set is classed as ADME, organism-based. Details: dose 10 mg/kg, time infinity, route oral. To be noted: in vivo.
In a further data set the test system is Rattus norvegicus. Description: Antiinflammatory activity in Lewis rat assessed as inhibition of concanavalin A-induced IFNgamma production administered 30 mins prior to concanavalin A challenge measured at 4 hrs by ELISA. It is filed as functional. Details: concentration or dose not given beside the values. In general terms: In an ELISA, binding on a coated surface is turned into a signal by an enzyme label.

In a further data set the test system is UT7. Description: Selectivity ratio for inhibition of JAK2 in human UT7 cells to inhibition of JAK1 in human TF1 cells. It is filed as cell-based. In a few lines:
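Cell-based pSTAT read-outs. Jak1: IL-6-stimulated pSTAT3 in TF-1 cells. Jak2: Epo-stimulated pSTAT5 in UT-7 cells. Full-length endogenous Jak at cellular ATP levels. Run in 96-well format, some in 384-well. Ratio = Jak2 cellular value / Jak1 cellular value.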

Data set [4] can be described thus: Plasma clearance in Sprague-Dawley rat at 5 mg/kg, iv. The data set is classed as ADME, organism-based.
Data set [5] is described as follows: Metabolic stability in Sprague-Dawley rat microsomes assessed as compound remaining at 1 uM measured at 25 mins. The data set is classed as ADME, Microsome. The note with it: read-out: Stability. The procedure, abridged:
as §1

Data set [6] can be described thus: Oral bioavailability in Sprague-Dawley rat at 10 mg/kg. It is filed as ADME, organism-based. To be noted: in vivo.

SMILES strings stand for the structures.

For `O=S(=O)(N[C@H]1CC[C@@H](c2nnc3cnc4[nH]ccc4n23)C1)C1CCC1`, the Cmax – broadly, the highest concentration seen after dosing – in data set [1] is 0.31 µg/mL. Further, the remaining at 25 min, 1 µM in data set [2] worked out at 85%; in data set [5], 80%. Moreover, the area under the curve AUC(0-inf) (usually the area under the concentration-time curve extrapolated to infinity) in data set [3] came to 0.86 µg·h/mL. Further, the “inhibition (INH)” value in the data set with Rattus norvegicus amounted to 40%. Moreover, the Selectivity ratio in the data set with UT7 came out at 227. Besides, the clearance (in general, the rate of elimination divided by the concentration) in data set [4] is 2.5 L/h/kg. Moreover, the bioavailability – broadly, the share of a dose that reaches the circulation, judged against a reference dose that is usually intravenous – in data set [6] came to 32%.

Take `O=S(=O)(N[C@H]1CC[C@@H](c2nnc3cnc4[nH]ccc4n23)C1)c1cccc(Cl)c1`: the remaining at 25 min, 1 µM amounted to 8% in data set [2] and 6% in data set [5]. Further, the Selectivity ratio in the data set with UT7 was 54.

For the molecule `c1cc2c(ncc3nnc(C4CCCCC4)n32)[nH]1`, the Cmax in data set [1] amounted to 0.17 µg/mL. Besides, in data set [3], the AUC(0-inf) turned out to be 0.28 µg·h/mL.

Turning to `O=S(=O)(N[C@H]1CC[C@@H](c2nnc3cnc4[nH]ccc4n23)C1)c1ccccc1`, the remaining at 25 min, 1 µM in data set [2] stood at 42%; in data set [5] it was 31%. Further, the Selectivity ratio with UT7 stood at 34.

`O=S(=O)(N[C@H]1CC[C@@H](c2nnc3cnc4[nH]ccc4n23)C1)C1CC1` displayed a Cmax in data set [1] of 0.23 µg/mL. The remaining at 25 min, 1 µM in data set [2] amounted to 100%; in data set [5], 98%. In data set [3], this molecule showed an AUC(0-inf) of 1.1 µg·h/mL. In the data set with Rattus norvegicus, the “inhibition (INH)” value is listed as 55%. The Selectivity ratio with UT7 came to 17. This molecule showed a clearance in data set [4] of 2.9 L/h/kg. This molecule also had a bioavailability in data set [6] of 29%.

In the case of `O=S(=O)(N[C@@H]1CCC[C@@H](c2nnc3cnc4[nH]ccc4n23)C1)C1CC1` (racemic), in the data set with UT7, the Selectivity ratio is more than 10.

On to `O=S(=O)(N[C@H]1CCC[C@@H](c2nnc3cnc4[nH]ccc4n23)C1)C1CC1` (racemic), for which, in data set [1], the Cmax was determined as 0.01 µg/mL. Besides, the AUC(0-inf) in data set [3] was found to be 0.05 µg·h/mL. The “inhibition (INH)” value in the data set on Rattus norvegicus was found to be 0%. For the same molecule, the Selectivity ratio in the data set on UT7 was found to be 9.

In the case of `CCS(=O)(=O)N[C@H]1CC[C@@H](c2nnc3cnc4[nH]ccc4n23)C1`, in the data set on UT7, the Selectivity ratio is 101. In addition, the remaining at 25 min, 1 µM in data set [5] was 100%.

`O=S(=O)(N[C@]12CC[C@](c3nnc4cnc5[nH]ccc5n43)(CC1)CC2)C1CC1` gave a Cmax in data set [1] of 0.06 µg/mL. The molecule further came in with an AUC(0-inf) in data set [3] of 0.41 µg·h/mL. In addition, the “inhibition (INH)” value in the data set on Rattus norvegicus is 31%. Further, the Selectivity ratio in the data set on UT7 came out at 225. In data set [4], this molecule gave a clearance of 3.1 L/h/kg. In data set [6], this molecule displayed a bioavailability of 13%.

As for `O=S(=O)(N[C@H]1CC[C@@H](c2nnc3cnc4[nH]ccc4n23)C1)C1CCCC1`, the remaining at 25 min, 1 µM in data set [2] is 90%; in data set [5], 68%. For the same molecule, the Selectivity ratio in the data set on UT7 came out at 100.

As for `COc1ccc(S(=O)(=O)N[C@H]2CC[C@@H](c3nnc4cnc5[nH]ccc5n34)C2)cc1`, the figures for the remaining at 25 min, 1 µM in data set [2] and in data set [5] were 35% and 61%, respectively. In addition, the Selectivity ratio with UT7 amounted to 26.

Consider `CCCS(=O)(=O)N[C@H]1CC[C@@H](c2nnc3cnc4[nH]ccc4n23)C1`, for which the Selectivity ratio in the data set on UT7 is more than 20.

Turning to `O=S(=O)(N[C@H]1CC[C@@H](c2nnc3cnc4[nH]ccc4n23)C1)C1CCCCC1`, in the data set with UT7, the Selectivity ratio is more than 75.

For the molecule `O=S(=O)(N[C@H]1CC[C@H](c2nnc3cnc4[nH]ccc4n32)CC1)C1CC1`, in the data set on UT7, the Selectivity ratio is more than 20.

`CS(=O)(=O)N[C@H]1CC[C@@H](c2nnc3cnc4[nH]ccc4n23)C1`: in the data set with UT7, the Selectivity ratio worked out at 34.

Source of the values: ChEMBL document CHEMBL3616446, “Structure activity optimization of 6H-pyrrolo[2,3-e][1,2,4]triazolo[4,3-a]pyrazines as Jak1 kinase inhibitors” (Bioorg Med Chem Lett, 2015).
